From PubChem BioAssay
rRNA inh HTS – inhibitors of bacterial rRNA selective over humanized ribosomes; E. coli WT GFP vs humanized-ribosome RFP mutants, fluorescence, 24 h; hits give low values; DMSO median 0, no signal -100; GFP signal change (wild-type ribosome), % (test concentration not listed); 350,000 compounds, 1.6% hits;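 active means significant combined selectivity score with lowered wild-type GFP, culture density cut under 30%, mutant RFP and density less affected; inactive means any of these conditions unmet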
FGF22 binding – FGF22 (human) thermal shift binding. recombinant FGF22 thermal shift, SYPRO orange fluorescence; percent of sucrose octasulfate shift, DMSO zero. Q9HCT0. activity (Tm shift, normalised), % at 9.99 µM. AID 651658. 340,000 compounds, 1.5% hits;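 active means mean Tm shift, scaled 0 neutral to 100 positive control, at about 1.3% or above, every replicate too, limit read from the data; inconclusive means no clear call, values can overlap the other calls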
Target sequence (Q9HCT0 whole entry, looked up): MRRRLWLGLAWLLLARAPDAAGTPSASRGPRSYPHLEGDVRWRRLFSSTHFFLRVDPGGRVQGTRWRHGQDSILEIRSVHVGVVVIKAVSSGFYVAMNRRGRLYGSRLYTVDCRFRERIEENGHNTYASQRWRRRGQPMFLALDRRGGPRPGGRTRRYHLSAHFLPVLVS
Vif inh – blocks HIV Vif function | HEK293T cells, Vif self-association by quenched fluorescence, imaging, 24 h | 340,000 compounds, 0.35% hits | inhibition, % at 7.49 µM; in the data active means inhibition above about 50%, passing the limit was not always enough; inconclusive means no clear call, values can overlap the other calls; inactive means below about 31%
PglD DTNB – PglD (C. jejuni) enzyme inhibition | inhibition, % at 12.5 µM | 360,000 compounds, 0.098% hits | purified PglD enzyme, DTNB colorimetric CoA detection; in the data active means inhibition above about 16%, passing the limit was not always enough; inconclusive means no clear call, values can overlap the other calls
PGC1a acetyl inh – modulators of PGC1a acetylation. inhibition, % at 15.6 µM. U2OS PGC1a acetylation, AlphaScreen anti-acetyl-lysine; with virally co-expressed GCN5 acetyltransferase. 350,000 compounds, 0.17% hits. AID 651687;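 active means every replicate shows inhibition of at least 40%; inconclusive means mean inhibition at least 40% but some replicate below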
Cneo AK release – Cryptococcus neoformans lysis via adenylate kinase release; C. neoformans lysis, adenylate kinase release luminescence, 4 h; normalised: neutral wells 0, clomiphene wells 100; lysis activity, % at 15 µM; 360,000 compounds, 0.2% hits;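 active means mean lysis activity across replicates of at least 80%, whatever share of replicates individually reach that level; inactive means mean lysis activity below 80%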
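Material – Cryptococcus neoformans yeast cells · Quantity – 5 × 10^6 yeast cells/mL · Buffer or medium – YPD medium · Compound – single dose · Timing – 4 h static compound exposure, 37 °C, read 1 h post-reagent · Signal – adenylate kinase release luminescence · Read-out basis – lysis from increased AK signal · Benchmarks – Clomiphene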
Large screens that a line does not name were inactive; ! = not confirmed by another sample. In the library only some 2.9% were active in any assay of this set; here they are far more common.

CS(=O)(=O)N1CCN(C(=O)Nc2ccccc2)CC1	FGF22 binding 43 (no result: PGC1a acetyl inh)
Cc1ccc(C)c(OCC(=O)NNC(=O)c2ccc(NC(=O)C3CC3)cc2)c1	rRNA inh HTS -37 (no result: PGC1a acetyl inh)
CC(C)(C)c1cc(C(=O)N/N=C/c2ccco2)n[nH]1	Vif inh 62 (no result: rRNA inh HTS, FGF22 binding)
Cc1nc(N)ncc1Sc1ccccc1	none (no result: PglD DTNB, Cneo AK release)
O=C1Oc2ccccc2C(=O)/C1=C\N1CCN(c2ccccc2)CC1	rRNA inh HTS -33 (no result: PglD DTNB, Cneo AK release)
C/C(=N\NC(=O)c1cccnc1)c1cccc([N+](=O)[O-])c1	FGF22 binding 43.3 (no result: PglD DTNB, PGC1a acetyl inh, Cneo AK release)
O=C(c1ccco1)N1N=C(c2ccc(Br)cc2)CC1(O)C(F)(F)F (configuration not stated)	none (no result: PglD DTNB, Cneo AK release)
O=C(Nc1ccc(Cl)c(Cl)c1)N[C@@H]1CC[C@H](CCNC(=O)c2ccc(F)cc2)O[C@@H]1CO	none (no result: Vif inh)
CCc1ccc(-c2cc(C(=O)N/N=C/c3ccccn3)[nH]n2)cc1	rRNA inh HTS -25 (no result: PglD DTNB, PGC1a acetyl inh, Cneo AK release)
O=C(COC(=O)c1ccc([N+](=O)[O-])s1)NCCc1ccccc1	none (no result: FGF22 binding)
COc1ccc(S(=O)(=O)N(C)C[C@@H]2Oc3c(NC(=O)Nc4c(C)noc4C)cccc3C(=O)N([C@H](C)CO)C[C@H]2C)cc1	none (no result: FGF22 binding, Vif inh, PglD DTNB, Cneo AK release)
COc1ccc2c3c([nH]c2c1)[C@H](CO)N(C(=O)CN(C)C)CC31CN(Cc2ccccc2)C1	none (no result: Vif inh, PglD DTNB, Cneo AK release)
Cc1ccccc1S(=O)(=O)N[C@H]1CC[C@H](CCn2cc(Cc3ccccc3)nn2)O[C@@H]1CO	PGC1a acetyl inh 61 (no result: Vif inh)
CN(C)CCNC(=O)c1ccc2c(=O)n(Cc3ccc(Cl)cc3)c(=S)[nH]c2c1	none (no result: PGC1a acetyl inh)
CC(C)C#Cc1ccc2c(c1)O[C@H](CN(C)CC1CCOCC1)[C@@H](C)CN([C@@H](C)CO)S2(=O)=O	none (no result: Vif inh)
Cc1ccc(S(=O)(=O)NNC(=O)Nc2cccc(F)c2)c(C)c1	none
COc1ccc(OCc2cccc(C(=O)O)c2)cc1	none (no result: rRNA inh HTS, FGF22 binding, PglD DTNB, Cneo AK release)
Cc1ccc(NC(=S)NCc2ccc(Cl)cc2)c(OC(F)F)c1	Cneo AK release 344.1 (no result: Vif inh, PGC1a acetyl inh)
C[C@@H]1CN([C@H](C)CO)C(=O)c2cc(C#CCN(C)C)cnc2O[C@@H]1CN(C)C(=O)c1ccc(F)cc1	none (no result: Vif inh)
CCCNC(=O)N1CC2(CCN(C(=O)c3ccncc3)CC2)c2c([nH]c3cc(OC)ccc23)[C@H]1CO	none (no result: Vif inh, PglD DTNB, PGC1a acetyl inh, Cneo AK release)
CCCSc1ccc2nc(NC(=O)OC)[nH]c2c1	Vif inh 159.7 (no result: rRNA inh HTS)
O=C(O)c1ccc(C=NNC(=O)c2cccc3ccccc23)cc1	none (no result: PglD DTNB, PGC1a acetyl inh, Cneo AK release)
O=C(CCCn1c(=S)[nH]c2ccccc2c1=O)N1CCN(c2cccc(Cl)c2)CC1	Vif inh 107 (no result: rRNA inh HTS, FGF22 binding, PGC1a acetyl inh)
CC(=O)c1ccc(S(=O)(=O)N(C)CC(=O)Nc2cc(C)on2)cc1	none (no result: PglD DTNB, PGC1a acetyl inh, Cneo AK release)
CSc1ccccc1C(=O)N1CCN(c2cccc(Cl)c2)CC1	FGF22 binding 43.4 (no result: PglD DTNB, Cneo AK release)
CN(Cc1nc2ccccc2[nH]1)Cc1nc(CC2CC2)no1	none (no result: PglD DTNB, PGC1a acetyl inh, Cneo AK release)
CCOc1ccc(NC(=O)C2C(C(=O)O)C3(Cl)C(Cl)=C(Cl)C2(Cl)C3(Cl)Cl)cc1 (configuration not stated)	none (no result: FGF22 binding, PglD DTNB, Cneo AK release)
O=C(C[C@@H]1CC[C@H]2[C@@H](COC[C@H](O)CN2Cc2ccccc2F)O1)NC1CCC1	Cneo AK release 97 (no result: Vif inh)
COc1cc(C(=O)Nc2ccc(S(=O)(=O)Nc3cnc4ccccc4n3)cc2)cc(OC)c1OC	none
CC(c1ccon1)N(C)C(=O)CCc1nnc(C2(c3ccc(Cl)cc3)CCC2)o1 (configuration not stated)	FGF22 binding 43 (no result: PglD DTNB, PGC1a acetyl inh, Cneo AK release)
O=C1Nc2ccccc2/C1=C\C(=O)c1ccccc1	rRNA inh HTS -19
Cc1ccc(S(=O)(=O)N/N=C/c2c[nH]c3ccccc23)cc1	PGC1a acetyl inh 105
